{
  "source": "ChEMBL document CHEMBL1139475",
  "about": "“Structural, mutagenic, and kinetic analysis of the binding of substrates and inhibitors of human phenylethanolamine N-methyltransferase” (J Med Chem, 2005)",
  "key": {"[1]": {"target": "T1, Phenylethanolamine N-methyltransferase (Homo sapiens, UniProt P11086)", "T1 sequence (P11086 whole entry)": "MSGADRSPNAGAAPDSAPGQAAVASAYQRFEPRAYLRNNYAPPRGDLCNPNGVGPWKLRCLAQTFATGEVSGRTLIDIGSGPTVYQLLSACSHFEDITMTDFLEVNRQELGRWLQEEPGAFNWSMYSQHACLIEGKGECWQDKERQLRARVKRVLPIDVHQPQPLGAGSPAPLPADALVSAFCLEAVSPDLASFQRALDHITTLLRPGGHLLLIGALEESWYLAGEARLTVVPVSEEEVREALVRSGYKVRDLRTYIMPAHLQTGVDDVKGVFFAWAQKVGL", "assay": "Binding affinity to human free PNMT"}, "[2]": {"assay": "Binding affinity to human PNMT-S-adenosyl-L-methionine complex"}, "[3]": {"target": "Phenylethanolamine N-methyltransferase (Homo sapiens, UniProt P11086, E219A)", "assay": "(§1) Activity of human PNMT E219A mutant assessed as phenylethanolamine methylation", "in_short": "(§2)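 C-terminally His6-tagged human PNMT mutants made by site-directed mutagenesis, expressed in E. coli BL21(DE3)-pLysS, and purified by Ni affinity then gel filtration. Steady-state kinetics used 50 mM potassium phosphate pH 8.0 with [3H]-AdoMet and phenylethanolamine, each varied between 0.3 and 3 × Km. Incubation was 30 min at 30 °C, quenched with borate pH 10, extracted into toluene/isoamyl alcohol, and counted by scintillation.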"}, "[4]": {"target": "Phenylethanolamine N-methyltransferase (Homo sapiens, UniProt P11086, D267A)", "assay": "Activity of human PNMT D267A mutant assessed as phenylethanolamine methylation"}, "[5]": {"target": "Phenylethanolamine N-methyltransferase (Homo sapiens, UniProt P11086, D267N)", "assay": "(§3) Activity of human PNMT D267N mutant assessed as phenylethanolamine methylation", "in_short": "as §2"}, "[6]": {"target": "T1, Phenylethanolamine N-methyltransferase", "assay": "Activity of human wild type PNMT assessed as phenylethanolamine methylation"}, "[7]": {"target": "Phenylethanolamine N-methyltransferase (Homo sapiens, UniProt P11086, V53A)", "assay": "(§4) Activity of human PNMT V53A mutant assessed as phenylethanolamine methylation", "in_short": "as §2"}, "[8]": {"target": "Phenylethanolamine N-methyltransferase (Homo sapiens, UniProt P11086, K57A)", "assay": "(§5) Activity of human PNMT K57A mutant assessed as phenylethanolamine methylation", "in_short": "as §2"}, "[9]": {"substrate": "C[S+](CC[C@H](N)C(=O)[O-])C[C@H]1O[C@@H](n2cnc3c(N)ncnc32)[C@H](O)[C@@H]1O", "assay": "as §4", "in_short": "as §2"}, "[10]": {"substrate": "NCC(O)c1ccc(Cl)c(Cl)c1", "assay": "as §4", "in_short": "as §2"}, "[11]": {"substrate": "C[S+](CC[C@H](N)C(=O)[O-])C[C@H]1O[C@@H](n2cnc3c(N)ncnc32)[C@H](O)[C@@H]1O", "assay": "as §3", "in_short": "as §2"}, "[12]": {"substrate": "NCC(O)c1ccc(Cl)c(Cl)c1", "assay": "as §3", "in_short": "as §2"}, "[13]": {"substrate": "C[S+](CC[C@H](N)C(=O)[O-])C[C@H]1O[C@@H](n2cnc3c(N)ncnc32)[C@H](O)[C@@H]1O", "assay": "as §1", "in_short": "as §2"}, "[14]": {"substrate": "NCC(O)c1ccc(Cl)c(Cl)c1", "assay": "as §1", "in_short": "as §2"}, "[15]": {"substrate": "C[S+](CC[C@H](N)C(=O)[O-])C[C@H]1O[C@@H](n2cnc3c(N)ncnc32)[C@H](O)[C@@H]1O", "assay": "as §5", "in_short": "as §2"}, "[16]": {"substrate": "NCC(O)c1ccc(Cl)c(Cl)c1", "assay": "as §5", "in_short": "as §2"}, "[17]": {"substrate": "C[S+](CC[C@H](N)C(=O)[O-])C[C@H]1O[C@@H](n2cnc3c(N)ncnc32)[C@H](O)[C@@H]1O", "settings": "Homo sapiens"}, "[18]": {"substrate": "NCC(O)c1ccc(Cl)c(Cl)c1", "settings": "Homo sapiens"}, "[19]": {"substrate": "C[S+](CC[C@H](N)C(=O)[O-])C[C@H]1O[C@@H](n2cnc3c(N)ncnc32)[C@H](O)[C@@H]1O", "settings": "Homo sapiens", "remark": "listed apart in the source"}, "[20]": {"substrate": "NCC(O)c1ccc(Cl)c(Cl)c1", "settings": "Homo sapiens", "remark": "listed apart in the source"}},
  "data": [
    {"molecule": "CC(N)c1cccc(Cl)c1Cl", "note": "(stereo not given)", "values": [
      {"measurement": "Ki", "setting": "[1]", "value": 1.33, "unit": "µM"},
      {"measurement": "Ki", "setting": "[2]", "value": 0.072, "unit": "µM"}
    ]},
    {"molecule": "C[S+](CC[C@H](N)C(=O)[O-])C[C@H]1O[C@@H](n2cnc3c(N)ncnc32)[C@H](O)[C@@H]1O", "note": "(stereo not given in full) [ADEMETIONINE]", "values": [
      {"measurement": "Kd", "setting": "[3]", "value": 7.5, "unit": "µM"},
      {"measurement": "Kd", "setting": "[4]", "value": 11, "unit": "µM"},
      {"measurement": "Kd", "setting": "[5]", "value": 7.5, "unit": "µM"},
      {"measurement": "Kd", "setting": "[6]", "value": 4.8, "unit": "µM"},
      {"measurement": "Kd", "setting": "[7]", "value": 7.1, "unit": "µM"},
      {"measurement": "Kd", "setting": "[8]", "value": 10.7, "unit": "µM"}
    ]},
    {"molecule": "Phenylethanolamine N-methyltransferase (Homo sapiens), P11086 V53A (protein) MSGADRSPNAGAAPDSAPGQAAVASAYQRFEPRAYLRNNYAPPRGDLCNPNGAGPWKLRCLAQTFATGEVSGRTLIDIGSGPTVYQLLSACSHFEDITMTDFLEVNRQELGRWLQEEPGAFNWSMYSQHACLIEGKGECWQDKERQLRARVKRVLPIDVHQPQPLGAGSPAPLPADALVSAFCLEAVSPDLASFQRALDHITTLLRPGGHLLLIGALEESWYLAGEARLTVVPVSEEEVREALVRSGYKVRDLRTYIMPAHLQTGVDDVKGVFFAWAQKVGL", "values": [
      {"measurement": "Km", "setting": "[9]", "value": 9.6, "unit": "µM"},
      {"measurement": "Km", "setting": "[10]", "value": 1630, "unit": "µM"}
    ]},
    {"molecule": "Phenylethanolamine N-methyltransferase (Homo sapiens), P11086 D267N (protein) MSGADRSPNAGAAPDSAPGQAAVASAYQRFEPRAYLRNNYAPPRGDLCNPNGVGPWKLRCLAQTFATGEVSGRTLIDIGSGPTVYQLLSACSHFEDITMTDFLEVNRQELGRWLQEEPGAFNWSMYSQHACLIEGKGECWQDKERQLRARVKRVLPIDVHQPQPLGAGSPAPLPADALVSAFCLEAVSPDLASFQRALDHITTLLRPGGHLLLIGALEESWYLAGEARLTVVPVSEEEVREALVRSGYKVRDLRTYIMPAHLQTGVNDVKGVFFAWAQKVGL", "values": [
      {"measurement": "Km", "setting": "[11]", "value": 7.1, "unit": "µM"},
      {"measurement": "Km", "setting": "[12]", "value": 1640, "unit": "µM"}
    ]},
    {"molecule": "Phenylethanolamine N-methyltransferase (Homo sapiens), P11086 E219A (protein) MSGADRSPNAGAAPDSAPGQAAVASAYQRFEPRAYLRNNYAPPRGDLCNPNGVGPWKLRCLAQTFATGEVSGRTLIDIGSGPTVYQLLSACSHFEDITMTDFLEVNRQELGRWLQEEPGAFNWSMYSQHACLIEGKGECWQDKERQLRARVKRVLPIDVHQPQPLGAGSPAPLPADALVSAFCLEAVSPDLASFQRALDHITTLLRPGGHLLLIGALEASWYLAGEARLTVVPVSEEEVREALVRSGYKVRDLRTYIMPAHLQTGVDDVKGVFFAWAQKVGL", "values": [
      {"measurement": "Km", "setting": "[13]", "value": 7.1, "unit": "µM"},
      {"measurement": "Km", "setting": "[14]", "value": 580, "unit": "µM"}
    ]},
    {"molecule": "Phenylethanolamine N-methyltransferase (Homo sapiens), P11086 K57A (protein) MSGADRSPNAGAAPDSAPGQAAVASAYQRFEPRAYLRNNYAPPRGDLCNPNGVGPWALRCLAQTFATGEVSGRTLIDIGSGPTVYQLLSACSHFEDITMTDFLEVNRQELGRWLQEEPGAFNWSMYSQHACLIEGKGECWQDKERQLRARVKRVLPIDVHQPQPLGAGSPAPLPADALVSAFCLEAVSPDLASFQRALDHITTLLRPGGHLLLIGALEESWYLAGEARLTVVPVSEEEVREALVRSGYKVRDLRTYIMPAHLQTGVDDVKGVFFAWAQKVGL", "values": [
      {"measurement": "Km", "setting": "[15]", "value": 11.7, "unit": "µM"},
      {"measurement": "Km", "setting": "[16]", "value": 1310, "unit": "µM"}
    ]},
    {"molecule": "Phenylethanolamine N-methyltransferase (Homo sapiens), P11086 (protein) MSGADRSPNAGAAPDSAPGQAAVASAYQRFEPRAYLRNNYAPPRGDLCNPNGVGPWKLRCLAQTFATGEVSGRTLIDIGSGPTVYQLLSACSHFEDITMTDFLEVNRQELGRWLQEEPGAFNWSMYSQHACLIEGKGECWQDKERQLRARVKRVLPIDVHQPQPLGAGSPAPLPADALVSAFCLEAVSPDLASFQRALDHITTLLRPGGHLLLIGALEESWYLAGEARLTVVPVSEEEVREALVRSGYKVRDLRTYIMPAHLQTGVDDVKGVFFAWAQKVGL", "values": [
      {"measurement": "Km", "setting": "[17]", "value": 1.2, "unit": "µM"},
      {"measurement": "Km", "setting": "[18]", "value": 100, "unit": "µM"}
    ]},
    {"molecule": "Phenylethanolamine N-methyltransferase (Homo sapiens), P11086 D267A (protein) MSGADRSPNAGAAPDSAPGQAAVASAYQRFEPRAYLRNNYAPPRGDLCNPNGVGPWKLRCLAQTFATGEVSGRTLIDIGSGPTVYQLLSACSHFEDITMTDFLEVNRQELGRWLQEEPGAFNWSMYSQHACLIEGKGECWQDKERQLRARVKRVLPIDVHQPQPLGAGSPAPLPADALVSAFCLEAVSPDLASFQRALDHITTLLRPGGHLLLIGALEESWYLAGEARLTVVPVSEEEVREALVRSGYKVRDLRTYIMPAHLQTGVADVKGVFFAWAQKVGL", "values": [
      {"measurement": "Km", "setting": "[19]", "value": 2.4, "unit": "µM"},
      {"measurement": "Km", "setting": "[20]", "value": 2050, "unit": "µM"}
    ]}
  ]
}
